The text below walks through data of article PMC4714678 (Cancer Science, 2015).

A short description of data set [1]: Pre‐clinical toxicology study. Format: in vivo, mouse, rat and monkey.
Data set [2] has as its system subintestinal vein vessels (SIV) of zebrafish. As to the kind of experiment: Transgenic zebrafish embryo angiogenesis assay. It is filed as in vivo. As to conditions: doses of the angiogenesis test.
Data set [3] relates to cancer cells (BGC‐823, PG and HT‐29). Put plainly: Fluorescence visualization for entry of peptides. As to conditions: BGC‐823, PG and HT‐29 cells, 25 μg/mL FITC‐conjugated peptide, 3 h, fixed, DAPI. Format: cell-based, human. The procedure, abridged:
(§1)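 Test peptide FITC-conjugated, or FITC-TAT cell-penetrating peptide, each at 25 μg/mL, applied for 3 h. HUVEC were isolated in-house. BGC-823, PG and HT-29 were grown in RPMI-1640 with 10% FBS at 37°C in 5% CO2. Cells were then fixed in 4% paraformaldehyde, permeabilized with 0.1% NP-40 in PBS, nuclei stained with DAPI (5 ng/mL), washed three times in PBS, and imaged by confocal microscopy.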

The subject of the next data set is HUVEC. Put plainly: Fluorescence visualization for entry of peptides. Format: cell-based, human. As to conditions: 25 μg/mL FITC‐conjugated peptide, 3 h, fixed, DAPI. The procedure, abridged: as §1
The conditions of data set [4]: previous studies; cited from earlier work.

No end group written: not given here.

DSGEGDFLAEGGGVR [fibrinostatin]: in data set [1] (pre‐clinical animal models, GLP standards, data not shown), the “side effects in toxicology study” value is given as “no observable side effects”. Also, the margin of safety result in data set [1] (single‐dose acute toxicity testing and repeated‐dose chronic toxicity study in the mouse, rat and monkey) was “wide margin of safety”. The toxicity to zebrafish result in data set [2] is listed as “no tocixity”.
For `N=C(N)NCCC[C@H](NC(=O)CNC(=S)Nc1ccc2c(c1)C(=O)OC21c2ccc(O)cc2Oc2cc(O)ccc21)C(=O)N[C@@H](CCCCN)C(=O)N[C@@H](CCCCN)C(=O)N[C@@H](CCCNC(=N)N)C(=O)N[C@@H](CCCNC(=N)N)C(=O)N[C@@H](CCC(N)=O)C(=O)N[C@@H](CCCNC(=N)N)C(=O)N[C@@H](CCCNC(=N)N)C(=O)N[C@@H](CCCNC(=N)N)C(=O)NCC(=O)N[C@@H](Cc1ccc(O)cc1)C(=O)O` [FITC‐labeled TAT peptide], the “entry into cells (confocal fluorescence)” value (in data set [3]; with HUVEC) was “entered” each time.
ADSGEGDFLAEGGGVRGPRVVERH [alphastatin]: the “anti‐angiogenesis activity of synthetic peptide” value in data set [4] is “showed anti‐angiogenesis activity”.
Regarding ADSGEGDFLAEGGGVR [FpA], the “anti‐angiogenesis activity of synthetic peptide” value in data set [4] was “inactive”.
